Experimental data reported in ChEMBL document CHEMBL2086391, “Structure based molecular design, synthesis and biological evaluation of α-pyrone analogs as anti-HSV agent” (Bioorg Med Chem Lett, 2012).
In brackets after ≈: the same amount, converted by molar mass. Activity calls are given as the source filed them. No cut-off for these calls is given here.

Assays:
[1] = tested on: Human immunodeficiency virus; experiment: Antiviral activity against HIV infected in human MT4 cells by MTT assay; format: functional, organism-based
Human alphaherpesvirus 1 [2] = experiment: Antiviral activity against HSV-1F ATCC 733 infected in african green monkey Vero cells assessed as inhibition of virus induced cytopathic effect after 3 days by MTT assay; format: functional, organism-based; conditions: Human alphaherpesvirus 1, ATCC 733, Vero, 72 h
Procedure, shortened: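 Vero cells seeded at 1.0 × 10^5 cells/ml, held 6 h at 37 °C, 5% CO2, then infected with virus at 0.5 MOI for 1 h. Serial compound concentrations added in triplicate, with 0.1% DMSO and acyclovir controls. MTT read after 3 days at 37 °C. % inhibition taken from test, virus-control and cell-control absorbances. EC50 is 50% inhibition of virus-induced CPE; experiment repeated three times.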

[3] = tested on: Human herpesvirus 2 strain G; experiment: Antiviral activity against HSV-2G ATCC 734 infected in african green monkey Vero cells after 2 to 3 days by plaque reduction assay; format: functional, organism-based; conditions: Human alphaherpesvirus 2, ATCC 734, Vero
Procedure, shortened: (§1)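 Vero cells infected at MOI 0.5 (HSV-1 or HSV-2), with serial compound dilutions in EMEM, held 1–2 h at room temperature. Cells then washed and overlaid with methylcellulose. Plaques stained with crystal violet after 2–3 days. Acyclovir and 0.1% DMSO served as controls. EC50 (50% plaque reduction) interpolated from dose-response curves.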

Human alphaherpesvirus 1 [4] = experiment: Antiviral activity against HSV-1F ATCC 733 infected in african green monkey Vero cells assessed as inhibition of virus yield at 20 ug/ml after 3 days by MTT assay; format: functional; conditions: Human alphaherpesvirus 1, ATCC 733, Vero, 72 h
[5] = Selectivity index, ratio of CC50 for african green monkey Vero cells to EC50 for HSV-2G ATCC 734 by plaque reduction assay; format: toxicity, cell-based; conditions: read-out: Ratio CC50/EC50
Procedure, shortened: (§2)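 SI derived from the Vero CC50 (MTT) divided by the plaque-reduction EC50 against the named HSV strain (MOI 0.5, methylcellulose overlay, crystal violet count after 2–3 days).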

Human alphaherpesvirus 1 [6] = experiment: Antiviral activity against HSV-1F ATCC 733 infected in african green monkey Vero cells after 2 to 3 days by plaque reduction assay; format: functional, organism-based; conditions: Human alphaherpesvirus 1, ATCC 733, Vero; procedure, shortened: as §1
[7] = Cytotoxicity against african green monkey Vero cells after 2 days by MTT assay; format: cell-based; conditions: chlorocebus sabaeus
Procedure, shortened: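 Vero cells plated at 1.0 × 10^5 cells/ml and exposed in triplicate to a range of compound concentrations, with 0.1% DMSO as negative control. After 2 days at 37 °C, 5% CO2, MTT added for 4 h. Formazan dissolved in 0.04 N HCl/isopropanol and read at 570 nm (reference 690 nm). % viability taken against media control; CC50 in µg/ml.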

[8] = Selectivity index, ratio of CC50 for african green monkey Vero cells to EC50 for HSV-1F ATCC 733 by plaque reduction assay; format: toxicity, cell-based; conditions: read-out: Ratio CC50/EC50; procedure, shortened: as §2
[9] = Selectivity index, ratio of CC50 for african green monkey Vero cells to EC50 for HSV-1F ATCC 733; format: toxicity, cell-based; conditions: read-out: Ratio CC50/EC50
Procedure, shortened: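 SI computed as CC50/EC50. CC50 from the 2-day MTT viability assay on Vero cells; EC50 from the 3-day MTT assay of HSV-1 cytopathic effect (MOI 0.5). Both in µg/ml.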

O=C(Nc1ccc(Cl)cc1)c1c(N2CCCC2)cc(-c2ccccc2)oc1=O
Activity [1]: inactive

O=C(NCCO)c1c(N2CCCCC2)cc(-c2ccc(F)cc2)oc1=O
Activity [1]: inactive

O=C(NCCO)c1c(N2CCCCC2)cc(-c2ccccc2)oc1=O
EC50 (Human alphaherpesvirus 1 [2]): 7.4 µg/mL (≈ 21.6 µM)
EC50 [3]: 14.5 µg/mL (≈ 42.3 µM)
inhibition at 20 µg/mL (Human alphaherpesvirus 1 [4]): 89%
selectivity ratio [5]: 3.6
EC50 (Human alphaherpesvirus 1 [6]): 4.1 µg/mL (≈ 12 µM)
CC50 at 48 h [7]: 52.5 µg/mL (≈ 153 µM)
selectivity ratio [8]: 12.8
selectivity ratio [9]: 7.1
Activity [1]: inactive

O=C(Nc1ccc(Br)cc1)c1c(N2CCCC2)cc(-c2ccccc2)oc1=O
Activity [1]: inactive

O=C(Nc1ccc(F)cc1)c1c(N2CCCC2)cc(-c2ccccc2)oc1=O
Activity [1]: inactive

Nc1nc2c(ncn2COCCO)c(=O)[nH]1 [ACYCLOVIR]
EC50 [3]: 1.8 µg/mL (≈ 7.99 µM)
inhibition at 20 µg/mL (Human alphaherpesvirus 1 [4]): 94%
CC50 at 48 h [7]: 130 µg/mL (≈ 577 µM)

Cc1ccc(NC(=O)c2c(N3CCCC3)cc(-c3ccccc3)oc2=O)cc1
EC50 (Human alphaherpesvirus 1 [2]): 20.9 µg/mL (≈ 55.8 µM)
inhibition at 20 µg/mL (Human alphaherpesvirus 1 [4]): 62%
CC50 at 48 h [7]: 56.5 µg/mL (≈ 151 µM)
selectivity ratio [9]: 2.7
Activity [1]: inactive

O=C(NCCO)c1c(N2CCCC2)cc(-c2ccc(F)cc2)oc1=O
Activity [1]: inactive

O=C(NCCO)c1c(N2CCCC2)cc(-c2ccccc2)oc1=O
EC50 (Human alphaherpesvirus 1 [2]): 9.7 µg/mL (≈ 29.5 µM)
inhibition at 20 µg/mL (Human alphaherpesvirus 1 [4]): 70%
CC50 at 48 h [7]: 30 µg/mL (≈ 91.4 µM)
selectivity ratio [9]: 3.1
Activity [1]: inactive

O=C(Nc1ccccc1)c1c(N2CCCC2)cc(-c2ccccc2)oc1=O
EC50 (Human alphaherpesvirus 1 [2]): 12.5 µg/mL (≈ 34.7 µM)
inhibition at 20 µg/mL (Human alphaherpesvirus 1 [4]): 79%
CC50 at 48 h [7]: 37.5 µg/mL (≈ 104 µM)
selectivity ratio [9]: 3
Activity [1]: inactive
